Screening results (PubChem BioAssay)
This is a sample that favours compounds with a hit; in the whole collection about 1.4% have one here.
NR1D1 modulator = modulates human Rev-erb alpha binding to DNA. AID 1259318. Rev-erbα–FITC-DNA binding, fluorescence polarization, 90 min. activity, % at 10 µM. P20393. 370,000 tested, 0.79% active;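 active = activity above about 14%, limit read from the data; passing the limit was not always enough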
PG9 binder = binds the HIV-1 gp120 antibody PG9; TR-FRET gp120-PG9 antibody binding; inhibition, % at 6.7 µM; 360,000 tested, 0.43% active; in the data active = inhibition above about 8.5%
NR2E3 ag-1 = agonists of human NR2E3 nuclear receptor. 360,000 tested, 0.35% active. inhibition of corepressor binding, % at 3.98 µM. AID 602229. Q9Y5X4. CHO-S Gal4-NCOR/VP16-NR2E3 two-hybrid, luciferase;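 active = inhibition above the mean of all tested compounds plus 3 SD, cut at about 70% in these data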;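 note: higher means lower luciferase signal from less NR2E3 corepressor binding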
Target sequence (Q9Y5X4 whole entry, looked up, the tested form may be a part): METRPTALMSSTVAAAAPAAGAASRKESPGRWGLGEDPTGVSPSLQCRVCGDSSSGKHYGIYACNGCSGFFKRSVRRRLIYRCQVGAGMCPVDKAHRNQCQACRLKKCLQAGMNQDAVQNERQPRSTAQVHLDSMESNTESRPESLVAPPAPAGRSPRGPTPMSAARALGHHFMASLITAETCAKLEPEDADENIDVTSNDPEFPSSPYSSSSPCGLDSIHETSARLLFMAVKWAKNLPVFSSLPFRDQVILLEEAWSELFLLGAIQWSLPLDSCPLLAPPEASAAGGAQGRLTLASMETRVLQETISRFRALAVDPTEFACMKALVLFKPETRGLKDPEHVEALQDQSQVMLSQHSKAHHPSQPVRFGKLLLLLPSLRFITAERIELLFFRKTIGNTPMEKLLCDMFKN
NR2E3 ag-2 = agonists of human nuclear receptor NR2E3 | GST-NR2E3/biotin-RetCOR TR-FRET, 1536-well | Q9Y5X4 | 320,000 tested, 0.12% active | inhibition of corepressor binding, % at 4.78 µM;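 active = percent inhibition above the cutoff of mean plus 3 SD of all tested compounds, set per screening campaign, cut at about 20% in these data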
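Material: NR2E3–RetCOR corepressor complex / Incubation: Compound–protein incubation for 5 h at 4 °C / Dosing: compound at 4.8 µM, single dose / Detection: time-resolved FRET / Benchmarks: high control biotin, low control 0.6% DMSO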
NR1D1 mod conf = confirmation of modulators of human Rev-erb alpha DNA binding. shares compounds with NR1D1 modulator. Rev-erb alpha FITC-DNA binding, fluorescence polarization, 90 min. activation, % at 25 µM. 3,000 tested, 61% active. AID 1259319;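 active = activation at or above a set limit, or at least 3 SD above the negative control mean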
RORg DNA counter = RORgamma DNA-binding activity, dose-response counter-screen. shares compounds with NR1D1 modulator. purified RORgamma protein-FITC-DNA binding, fluorescence polarization. IC50, µM. 910 tested, 8% active;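 active = Compounds whose fitted half-maximal concentration for disrupting protein-DNA binding is below 10 micromolar; the record names Rev-erb in its text, so the target is in doubt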
Large screens that a line does not name were inactive (follow-up assays come after a bar, where shown).

Cc1ccc(Cc2cnc(N3C(=N)SC(c4ccccc4)C3=O)s2)cc1 (stereo not drawn)	none
Cc1ccc2cc(C#N)c(SCC(=O)N3CCCc4ccccc43)nc2c1	NR1D1 modulator 60 | NR1D1 mod conf 44 | RORg DNA counter inactive
CSc1nc(SCC(=O)NCc2ccco2)c2c3c(sc2n1)COC(C)(C)C3	none
CCc1cc2c(=O)c(-c3cnn(-c4ccccc4)c3)c(C)oc2cc1OCC(=O)Nc1ccc(F)c(F)c1	NR1D1 modulator 31 | NR1D1 mod conf inactive
CN1C(=O)c2cc(NC(=O)c3ccccc3)ccc2OC[C@H]2O[C@@H](CC(=O)NCC3CC3)CC[C@@H]21	NR1D1 modulator 34 (no result: PG9 binder, NR2E3 ag-1, NR2E3 ag-2) | NR1D1 mod conf 22
COc1cc(N=Nc2cccc(S(N)(=O)=O)c2)c2ccccc2c1N	NR1D1 modulator 35 | NR1D1 mod conf inactive
CCOC(=O)c1c(NC(=O)CSc2nc3ccccc3c(=O)n2-c2ccc(F)cc2)sc(C(C)=O)c1C	NR1D1 modulator 114 | NR1D1 mod conf 30
COc1ccc(-n2nnnc2SCC(=O)c2ccc3c(c2)OCCO3)cc1	NR1D1 modulator 63 | NR1D1 mod conf 64
Cc1ccc(Cl)cc1NS(=O)(=O)c1ccccc1	none (no result: NR2E3 ag-2)
O=c1c(Cl)c(Nc2cccc(Cl)c2)cnn1-c1nc2ccccc2s1	NR1D1 modulator 19 | NR1D1 mod conf inactive
CC(C)NC(=O)/C(C#N)=C\c1ccc(N(C)C)o1	NR1D1 modulator 15 | NR1D1 mod conf inactive
CC(=O)Nc1nonc1-c1nc2ccccc2n1CCC#N	none
CC(=O)N1CCCN(C(=O)Cn2cnc3ccccc3c2=O)CC1	none (no result: PG9 binder, NR2E3 ag-1, NR2E3 ag-2)
COc1ccc(C(=O)NCCNc2nc3cc(C)cc(C)c3cc2C#N)nc1	NR1D1 modulator 23 (no result: NR2E3 ag-1, NR2E3 ag-2) | NR1D1 mod conf 45 | RORg DNA counter inactive
COc1ccc(NC(=O)N(C)[C@H]2C[C@H]3c4[nH]c5c(-c6cccc(C)c6)cccc5c4CCN3C(=O)[C@H]2[C@H](C)O)cc1	none (no result: PG9 binder, NR2E3 ag-1, NR2E3 ag-2)
N#CC(C#N)=C1C=C2C=C(N3CCCCC3)CCC2CC1 (stereo not drawn)	none (no result: NR1D1 modulator, PG9 binder, NR2E3 ag-1)
COc1ccc(-c2cc(C(=O)OCC(=O)Nc3cc(C)on3)c3ccccc3n2)cc1OC	NR1D1 modulator 21 | NR1D1 mod conf inactive
Cc1cccc(NC(=O)C2CCN(S(=O)(=O)c3cccc4nsnc34)CC2)c1	none
O=c1[nH]c(SCc2ccc(Cl)cc2)nc2ccccc12	none
S=c1nc(C2COc3ccccc3O2)[nH][nH]1 (stereo not drawn)	none
COc1ccc(NC(=O)NNC(=O)COc2ccc3cc(Br)ccc3c2)cc1	NR1D1 modulator 16 (no result: NR2E3 ag-2) | NR1D1 mod conf inactive
O=c1c2ccccc2c(C=NCc2ccccn2)c(O)n1-c1ccccc1	NR1D1 modulator 69 | NR1D1 mod conf 20
CCOC(=O)c1sc(NC(=O)CN2C(=O)NC3(CCCCCCC3)C2=O)c(C(=O)OCC)c1C	NR1D1 modulator 28 | NR1D1 mod conf inactive
CCCCNc1c2c3c(cccc3n(C)c1=O)C(=O)c1ccccc1-2	none (no result: NR1D1 modulator, PG9 binder)
CCN(C(=O)CC(C)C)c1nnc(Cn2nnc3ccccc32)s1	none
COc1ccc2nc(SCC(=O)Nc3cc(C)on3)c(C#N)cc2c1	NR1D1 modulator 61 | NR1D1 mod conf 27
COC(=O)[C@]12C[C@H](CC(=O)NCc3ccc(OC)c(OC)c3)C(=O)N(Cc3ccco3)C1=C[C@H](C(C)(C)C)O[C@@H]2C	none (no result: PG9 binder, NR2E3 ag-1, NR2E3 ag-2)
COc1ccc(/C=C2\NC(=O)C(C=NCc3ccccc3)=C2O)cc1	none
COc1ccc(S(=O)(=O)NCC(=O)N2CCN(c3ccccn3)CC2)c(OC)c1	none (no result: PG9 binder, NR2E3 ag-1, NR2E3 ag-2)
CCOC(=O)N1CCN(C(=O)C[C@H]2C[C@@]3(C(=O)OC)C(=C[C@H](C(C)(C)C)O[C@@H]3C)N(Cc3cccc4ccccc34)C2=O)CC1	none (no result: PG9 binder, NR2E3 ag-1, NR2E3 ag-2)
CCOc1ccc(/C(O)=C2/C(=O)C(=O)N(CCN(CC)CC)C2c2cccs2)cc1 (stereo not drawn)	none
COc1ccc2cc(/C=N/NC(=O)c3ccc(CN(c4ccc(C)c(C)c4)S(C)(=O)=O)cc3)c(Cl)nc2c1	none
CC(=O)c1cc(C#N)c(NCc2cc(-c3ccccc3)no2)nc1C	NR1D1 modulator 26 | NR1D1 mod conf 18
COC(=O)[C@]12C[C@H](CC(=O)NCc3ccccc3)C(=O)N(CCc3ccc(OC)c(OC)c3)C1=C[C@H](COCc1ccccc1)O[C@@H]2C	none (no result: PG9 binder, NR2E3 ag-1, NR2E3 ag-2)
COCc1cc(N2CCN(C(=O)OC(C)(C)C)C[C@H]2C)ccc1N1CC[C@H](O)C1	none (no result: NR2E3 ag-1, NR2E3 ag-2)
c1cncc(Oc2ccc(NCCc3c[nH]c4ccccc34)cc2)c1	none (no result: NR2E3 ag-1, NR2E3 ag-2)
CCn1cc(C(=O)NCCc2ccc(Cl)cc2)c(=O)c2ccc(C)nc21	NR1D1 modulator 29 (no result: NR2E3 ag-2) | NR1D1 mod conf inactive
Cc1nnc2c(NCCC(C)C)nc3ccccc3n12	NR1D1 modulator 23 (no result: NR2E3 ag-2) | NR1D1 mod conf inactive
